Assay results as given in ChEMBL document CHEMBL1138940, “Design and synthesis of orally efficacious benzimidazoles as melanin-concentrating hormone receptor 1 antagonists” (Bioorg Med Chem Lett, 2006).

How the values were obtained:
[1] = biological target: T1, Melanin-concentrating hormone receptor 1 (Homo sapiens, UniProt Q99705); assay: Binding affinity to human MCHR1 by radioligand binding assay
[2] = biological target: Melanin-concentrating hormone receptor 2 (Homo sapiens) (UniProt Q969V1); assay: Binding affinity to human MCHR2 assessed as inhibition of MCH-mediated calcium ion influx by FLIPR assay; assay type: functional
Chain of Melanin-concentrating hormone receptor 2 (Homo sapiens) (Q969V1 whole entry): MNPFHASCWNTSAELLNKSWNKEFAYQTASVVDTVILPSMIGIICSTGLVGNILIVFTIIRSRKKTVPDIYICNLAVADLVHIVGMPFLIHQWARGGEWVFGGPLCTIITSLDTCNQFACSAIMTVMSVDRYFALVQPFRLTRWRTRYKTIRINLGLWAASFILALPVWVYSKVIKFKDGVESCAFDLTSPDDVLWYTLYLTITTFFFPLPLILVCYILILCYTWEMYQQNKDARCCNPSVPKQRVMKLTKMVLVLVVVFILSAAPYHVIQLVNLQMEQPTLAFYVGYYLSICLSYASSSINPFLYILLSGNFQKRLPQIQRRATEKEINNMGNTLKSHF

[3] = test system: Rattus norvegicus; assay: AUC(0-6h) in rat at 10 mg/kg, po; conditions: in vivo
[4] = biological target: Melanin-concentrating hormone receptor 1 (Mus musculus) (UniProt Q8JZL2); assay: Inhibition of MCH-ADO binding to mouse brain at 30 mg/kg, po after 6 hrs; assay type: functional, organism-based; set-up: dose 30 mg/kg
Chain of Melanin-concentrating hormone receptor 1 (Mus musculus) (Q8JZL2 whole entry): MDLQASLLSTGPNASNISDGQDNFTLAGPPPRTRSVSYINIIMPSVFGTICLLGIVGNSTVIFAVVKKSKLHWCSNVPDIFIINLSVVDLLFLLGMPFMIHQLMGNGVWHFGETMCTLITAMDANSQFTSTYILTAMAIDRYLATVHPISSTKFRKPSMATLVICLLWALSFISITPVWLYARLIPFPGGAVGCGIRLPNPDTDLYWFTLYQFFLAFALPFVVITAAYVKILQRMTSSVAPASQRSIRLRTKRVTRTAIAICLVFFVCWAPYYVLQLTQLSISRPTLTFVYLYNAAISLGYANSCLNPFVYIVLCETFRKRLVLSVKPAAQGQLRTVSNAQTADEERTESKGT
Procedure, shortened: (§1)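 Mouse ex vivo receptor binding after a single 30 mg/kg oral dose: MCH-ADO binding was measured at 6 h and 24 h post-dose and expressed as percent inhibition relative to vehicle controls, mean ± SEM, n = 3.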

[5] = biological target: Melanin-concentrating hormone receptor 1 (Mus musculus) (UniProt Q8JZL2); assay: Inhibition of MCH-ADO binding to mouse brain at 30 mg/kg, po after 24 hrs; assay type: functional, organism-based; set-up: dose 30 mg/kg
Procedure, shortened: as §1

[6] = test system: Mus musculus; assay: Inhibition of cumulative food intake in DIO mouse at 30 mg/kg, po after 2 hrs; assay type: functional
Procedure, shortened: (§2)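 Diet-induced obese mice were fasted 24 h, then given 30 mg/kg orally 1 h before dark onset. Food was returned at dark onset, and cumulative intake was measured at 2, 6 and 24 h. Results are expressed as percent inhibition versus vehicle-treated controls.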

[7] = biological target: T1, Melanin-concentrating hormone receptor 1; assay: Binding affinity to human MCHR1 assessed as inhibition of MCH-mediated calcium ion influx by FLIPR assay; assay type: functional
Procedure, shortened: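 Functional antagonism at human MCH-R1: cells expressing hMCH-R1 were read by FLIPR for block of MCH-mediated Ca2+ influx, and the value was reported as Kb.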

[8] = test system: Mus musculus; assay: Inhibition of cumulative food intake in DIO mouse at 30 mg/kg, po after 24 hrs; assay type: functional
Procedure, shortened: as §2

[9] = test system: Mus musculus; assay: Inhibition of cumulative food intake in DIO mouse at 30 mg/kg, po after 6 hrs; assay type: functional
Procedure, shortened: as §2

T1 sequence (Q99705 whole entry): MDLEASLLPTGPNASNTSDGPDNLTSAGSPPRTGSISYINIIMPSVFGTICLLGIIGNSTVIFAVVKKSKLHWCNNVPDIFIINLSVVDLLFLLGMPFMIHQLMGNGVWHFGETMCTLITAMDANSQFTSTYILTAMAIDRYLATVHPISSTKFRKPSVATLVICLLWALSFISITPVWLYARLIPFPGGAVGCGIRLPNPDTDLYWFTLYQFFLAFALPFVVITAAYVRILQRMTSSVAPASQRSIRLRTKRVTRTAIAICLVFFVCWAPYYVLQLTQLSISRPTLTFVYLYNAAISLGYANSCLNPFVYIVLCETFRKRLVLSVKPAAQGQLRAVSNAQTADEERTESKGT

Row | SMILES | Ki [1] | Activity [2] | further results
1 | NC(=O)c1cccc(-c2ccc(C(=C3CCN(CC4CC4)CC3)c3nc4cc(C(F)(F)F)c(F)cc4[nH]3)cc2)c1 | 77 nM | – | –
2 | N#Cc1cccc(-c2ccc(C(=C3CCN(CC4CC4)CC3)c3nc4cc(F)c(F)cc4[nH]3)cc2)c1 | 52 nM | > 3 µM | –
3 | N#Cc1cccc(-c2ccc(C(=C3CCN(CC(N)=O)CC3)c3nc4cc(C(F)(F)F)c(F)cc4[nH]3)cc2)c1 | 15.5 nM | – | –
4 | N#Cc1cccc(-c2ccc(C(=C3CCN(CC4CC4)CC3)c3nc4cc(C#N)ccc4[nH]3)cc2)c1 | – | > 3 µM | –
5 | N#Cc1ccc(F)c(-c2ccc(C(=C3CCN(CC4CC4)CC3)c3nc4cc(C(F)(F)F)c(F)cc4[nH]3)cc2)c1 | 3.9 nM | – | AUC [3]: 3000 ng·h/mL
6 | N#Cc1ccccc1-c1ccc(C(=C2CCN(CC3CC3)CC2)c2nc3cc(C(F)(F)F)c(F)cc3[nH]2)cc1 | 464 nM | > 3 µM | –
7 | CS(=O)(=O)N1CCC(=C(c2ccc(-c3cccc(C#N)c3)cc2)c2nc3cc(F)c(C(F)(F)F)cc3[nH]2)CC1 | 71.4 nM | > 3 µM | –
8 | N#Cc1cccc(-c2ccc(C3(c4nc5cc(F)c(C(F)(F)F)cc5[nH]4)CC34CCN(CC(=O)O)CC4)cc2)c1 (configuration not stated) | 41 nM | > 3 µM | –
9 | N#Cc1cccc(-c2ccc(C(=C3CCN(CCO)CC3)c3nc4cc(C(F)(F)F)c(F)cc4[nH]3)cc2)c1 | 7.2 nM | – | –
10 | CCN(CC)C(=O)N1CCC2(CC1)CC2(c1ccc(-c2cccc(C#N)c2)cc1)c1nc2cc(F)c(C(F)(F)F)cc2[nH]1 (configuration not stated) | 221 nM | > 3 µM | –
11 | CS(=O)(=O)c1cccc(-c2ccc(C(=C3CCN(CC4CC4)CC3)c3nc4cc(F)c(C(F)(F)F)cc4[nH]3)cc2)c1 | – | > 3 µM | –
12 | CCN(CC)C(=O)N1CCC(=C(c2ccc(-c3cccc(C#N)c3)cc2)c2nc3cc(F)c(C(F)(F)F)cc3[nH]2)CC1 | 22 nM | > 3 µM | –
13 | Oc1ccc(-c2ccc(C(=C3CCN(CC4CC4)CC3)c3nc4cc(F)c(C(F)(F)F)cc4[nH]3)cc2)cn1 | 174 nM | > 3 µM | –
14 | NC(=O)c1cccc(-c2ccc(C(=C3CCN(CC4CC4)CC3)c3nc4cc(F)c(C(F)(F)F)cc4[nH]3)cc2)c1 | – | > 3 µM | –
15 | CC(=O)N1CCC(=C(c2ccc(-c3cccc(C#N)c3)cc2)c2nc3cc(F)c(C(F)(F)F)cc3[nH]2)CC1 | 31 nM | > 3 µM | AUC [3]: 5250 ng·h/mL; inhibition [4]: 48%
16 | CC(C)S(=O)(=O)N1CCC(=C(c2ccc(-c3cccc(C#N)c3)cc2)c2nc3cc(F)c(C(F)(F)F)cc3[nH]2)CC1 | – | > 3 µM | –
17 | N#Cc1cccc(-c2ccc(C3(c4nc5cc(C(F)(F)F)c(F)cc5[nH]4)CC34CCN(C(=O)N3CCCC3)CC4)cc2)c1 (configuration not stated) | – | > 3 µM | –
18 | N#Cc1ccc(F)c(-c2ccc(C(=C3CCN(CC4CC4)CC3)c3nc4cc(F)c(C(F)(F)F)cc4[nH]3)cc2)c1 | – | > 3 µM | inhibition [4]: 92%; inhibition [5]: 80%
19 | N#Cc1cccc(-c2ccc(C(=C3CCN(CC4CC4)CC3)c3nc4cc(Cl)cc(Cl)c4[nH]3)cc2)c1 | 87 nM | > 3 µM | –
20 | N#Cc1cccc(-c2ccc(C(=C3CCN(CCO)CC3)c3nc4cc(F)c(C(F)(F)F)cc4[nH]3)cc2)c1 | – | > 3 µM | –
21 | Fc1cc2[nH]c(C(=C3CCN(CC4CC4)CC3)c3ccc(-c4cncnc4)cc3)nc2cc1C(F)(F)F | – | > 3 µM | –

Row | SMILES | Ki [1] | Activity [2] | further results
22 | N#Cc1cccc(-c2ccc(C(=C3CCN(Cc4nccs4)CC3)c3nc4cc(C(F)(F)F)c(F)cc4[nH]3)cc2)c1 | 45 nM | > 3 µM | –
23 | N#Cc1cnc(O)c(-c2ccc(C(=C3CCN(CC4CC4)CC3)c3nc4cc(F)c(C(F)(F)F)cc4[nH]3)cc2)c1 | – | > 3 µM | –
24 | N#CCc1cccc(-c2ccc(C(=C3CCN(CC4CC4)CC3)c3nc4cc(C(F)(F)F)c(F)cc4[nH]3)cc2)c1 | 26 nM | > 3 µM | –
25 | Cn1cccc1C(=O)N1CCC(=C(c2ccc(-c3cccc(C#N)c3)cc2)c2nc3cc(F)c(C(F)(F)F)cc3[nH]2)CC1 | – | > 3 µM | –
26 | N#Cc1cccc(-c2ccc(C3(c4nc5cc(C(F)(F)F)c(F)cc5[nH]4)CC34CCN(CC3CC3)CC4)cc2)c1 (configuration not stated) | – | > 3 µM | inhibition [4]: 74%
27 | N#Cc1cccc(-c2ccc(C(=C3CCN(C(=O)C4CC4)CC3)c3nc4cc(C(F)(F)F)c(F)cc4[nH]3)cc2)c1 | 31 nM | > 3 µM | –
28 | N#Cc1cccc(-c2ccc(C(=C3CCN(CC(N)=O)CC3)c3nc4cc(F)c(C(F)(F)F)cc4[nH]3)cc2)c1 | – | > 3 µM | –
29 | N#Cc1cccc(-c2ccc(C(=C3CCN(CC4CC4)CC3)c3nc4cc(Cl)c(Cl)cc4[nH]3)cc2)c1 | 15 nM | > 3 µM | inhibition in vivo at 30 mg/kg [6]: 37.4%; Kb [7]: 70 nM; AUC [3]: 6640 ng·h/mL; inhibition [4]: 68%; inhibition [5]: 54%; inhibition in vivo at 30 mg/kg [8]: 26.8%; inhibition in vivo at 30 mg/kg [9]: 41.8%
30 | N#Cc1cccc(-c2ccc(C3(c4nc5cc(C(F)(F)F)c(F)cc5[nH]4)CC34CCNCC4)cc2)c1 (configuration not stated) | – | > 3 µM | –
31 | CN(C)S(=O)(=O)N1CCC(=C(c2ccc(-c3cccc(C#N)c3)cc2)c2nc3cc(F)c(C(F)(F)F)cc3[nH]2)CC1 | 64 nM | > 3 µM | –
32 | N#Cc1cccc(-c2ccc(C(=C3CCN(CC4CC4)CC3)c3nc4cc(C(F)(F)F)c(F)cc4[nH]3)cc2)c1 | – | > 3 µM | inhibition in vivo at 30 mg/kg [6]: 31%; inhibition [4]: 96%; inhibition [5]: 84%; inhibition in vivo at 30 mg/kg [8]: 18.6%; inhibition in vivo at 30 mg/kg [9]: 32.6%
33 | CCN(CC)CCN1CCC2(CC1)CC2(c1ccc(-c2cccc(C#N)c2)cc1)c1nc2cc(F)c(C(F)(F)F)cc2[nH]1 (configuration not stated) | 15 nM | > 3 µM | –
34 | N#Cc1cccc(-c2ccc(C(=C3CCNCC3)c3nc4cc(C(F)(F)F)c(F)cc4[nH]3)cc2)c1 | 3.6 nM | > 3 µM | –
35 | CN(C)C(=O)N1CCC(=C(c2ccc(-c3cccc(C#N)c3)cc2)c2nc3cc(F)c(C(F)(F)F)cc3[nH]2)CC1 | 37 nM | > 3 µM | AUC [3]: 1290 ng·h/mL; inhibition [4]: 50%
36 | N#Cc1c[nH]c(=O)c(-c2ccc(C(=C3CCN(CC4CC4)CC3)c3nc4cc(C(F)(F)F)c(F)cc4[nH]3)cc2)c1 | 99 nM | – | –
37 | Cn1cccc1C(=O)N1CCC(=C(c2ccc(-c3cccc(C#N)c3)cc2)c2nc3cc(C(F)(F)F)c(F)cc3[nH]2)CC1 | 10.1 nM | – | –
38 | N#Cc1cccc(-c2ccc(C(=C3CCN(C(=O)c4cccs4)CC3)c3nc4cc(C(F)(F)F)c(F)cc4[nH]3)cc2)c1 | – | > 3 µM | –
39 | N#Cc1cncc(-c2ccc(C(=C3CCN(CC4CC4)CC3)c3nc4cc(C(F)(F)F)c(F)cc4[nH]3)cc2)c1 | 10.3 nM | > 3 µM | –
40 | CC(C)S(=O)(=O)N1CCC2(CC1)CC2(c1ccc(-c2cccc(C#N)c2)cc1)c1nc2cc(F)c(C(F)(F)F)cc2[nH]1 (configuration not stated) | 67 nM | > 3 µM | –
41 | N#Cc1cccc(-c2ccc(C3(c4nc5cc(C(F)(F)F)c(F)cc5[nH]4)CC34CCN(Cc3ccccc3)CC4)cc2)c1 (configuration not stated) | – | > 3 µM | –
42 | CN(C)C(=O)N1CCC2(CC1)CC2(c1ccc(-c2cccc(C#N)c2)cc1)c1nc2cc(F)c(C(F)(F)F)cc2[nH]1 (configuration not stated) | 32 nM | > 3 µM | –
